In ChEMBL document CHEMBL4266034, “LC-MS-Guided Isolation of Insulin-Secretion-Promoting Monoterpenoid Carbazole Alkaloids from Murraya microphylla” (J Nat Prod, 2018):

Key:
[1] = Induction of insulin secretion in syrian hamster HIT-T15 cells at 40 uM after 1 hr by HTRF assay relative to control; assay type: functional, Mesocricetus auratus
Summary of the method: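 HIT-T15 hamster pancreatic islet cells were exposed to test compounds at 40 μM, with gliclazide at 100 μM as the positive control. Insulin secretion is expressed relative to untreated control cells. The procedure follows an earlier report. Each experiment was performed three times, and significance was taken at p < 0.01.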

[2] = Cytotoxicity against syrian hamster HIT-T15 cells assessed as decrease in cell viability at 40 uM by MTT assay; assay type: cell-based, Mesocricetus auratus

| SMILES | fold change (FC) [1] | Activity [2] |
| --- | --- | --- |
| CC(C)=CCCC1(C)C=Cc2c(c(C)cc3c2[nH]c2cc(OC4(C(C)C)CC=C(C)CC4)ccc23)O1 (centres undefined) | 1.9 - 3.1 | Non-Toxic |
| Cc1cc2c([nH]c3c([C@@]4(C)CC[C@@]5(C(C)C)C[C@H]54)c(O)ccc32)c2c1OC(C)(C)C=C2 | 1.9 - 3.1 | Non-Toxic |
| CC1=C[C@@H](c2c(O)ccc3c2[nH]c2c4c(c(C)cc23)OC(C)(C)C=C4)[C@H](C(C)C)CC1 | 1.9 - 3.1 | Non-Toxic |
| CC(C)=CCC[C@]1(C)C=Cc2c(c(C)cc3c2[nH]c2c([C@@]4(C)CC[C@@]5(C(C)C)C[C@H]54)c(O)ccc23)O1 | 1.9 - 3.1 | Non-Toxic |
| COc1cc2c([nH]c3c4c(c(C)cc32)OC(C)(C)C=C4)c([C@@]2(C)CC[C@@]3(C(C)C)C[C@H]32)c1O | 1.9 - 3.1 | Non-Toxic |
| COc1cc2c(cc1OC(C)(C)[C@@H]1CC=C(C)CC1)[nH]c1c3c(c(C)cc12)OC(C)(C)C=C3 | 1.9 - 3.1 | Non-Toxic |
| CC1=CCC(Oc2ccc3c(c2)[nH]c2c4c(c(C)cc23)OC(C)(C)C=C4)(C(C)C)CC1 (centres undefined) | 1.9 - 3.1 | Non-Toxic |
| Cc1cc2c([nH]c3c([C@]4(C)CC[C@@]5(C(C)C)C[C@H]54)c(O)ccc32)c2c1OC(C)(C)C=C2 | 1.9 - 3.1 | Non-Toxic |
| CC(C)=CCC[C@]1(C)C=Cc2c(c(C)cc3c2[nH]c2c([C@@H]4C=C(C)CC[C@H]4C(C)C)c(O)ccc23)O1 | 1.9 - 3.1 | Non-Toxic |
| COc1cc2c(cc1OC1(C(C)C)CC=C(C)CC1)[nH]c1c3c(c(C)cc12)OC(C)(C)C=C3 (centres undefined) | 1.9 - 3.1 | Non-Toxic |
| COc1cc2c([nH]c3c4c(c(C)cc32)OC(C)(C)C=C4)c([C@]2(C)CC[C@@]3(C(C)C)C[C@H]32)c1O | 1.9 - 3.1 | Non-Toxic |
| COc1cc2c([nH]c3c4c(c(C)cc32)OC(C)(C)C=C4)c([C@@H]2C=C(C)CC[C@H]2C(C)C)c1O | 1.9 - 3.1 | Non-Toxic |
